A selection: hits, their analogues and other compounds. The true share with any hit is near 6.8%.
ALR inh – inhibitors of human ALR sulfhydryl oxidase, primary screen, biochemical, H2O2 detection, HRP-luminol luminescence, single point | actives 3.8% (n = 290,000) | FAD-linked sulfhydryl oxidase ALR (Homo sapiens), P55789 | purified ALR, DTT oxidation | inhibition, % (test concentration not listed);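 active means mean replicate inhibition above about 79%, with every replicate also reaching it, limit read from the data; inconclusive means only one of the two criteria met; inactive means mean below limit and not every replicate reaching it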
Target sequence (P55789 whole entry, looked up): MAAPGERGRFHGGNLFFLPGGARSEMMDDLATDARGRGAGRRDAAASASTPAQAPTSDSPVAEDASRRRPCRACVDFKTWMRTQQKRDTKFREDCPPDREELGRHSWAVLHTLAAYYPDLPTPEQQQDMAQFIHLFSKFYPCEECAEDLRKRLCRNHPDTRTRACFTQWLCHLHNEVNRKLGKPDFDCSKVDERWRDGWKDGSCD
HSF-1 act – HSF-1 activators, primary screen, NIH3T3-HGL cells, MG132 stress, luminescence, single point | actives 1.7% (n = 300,000) | NIH3T3-HGL HSF-1 luciferase reporter, 8 h; 100% = twice DMSO control signal | activation, % at 9 µM | AID 504408, 2011;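 active means mean replicate activation of at least 50% with a set share of replicates each reaching 50%; inconclusive means only one of those two conditions met; inactive means mean below 50% and too few replicates reaching it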;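 further: 0% = median of the neutral control wells and 100% = twice that signal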
HSF1 inhib – HSF1 inhibitors in luciferase reporter cells, primary screen, cell-based, NIH3T3, luminescence | activity change, negative = inhibition, % at 7.5 µM (by protocol) | AID 2098, 2009 | NIH3T3-HGL HSE-luciferase, MG132-induced, luminescence 8 h; stronger effect = lower value | actives 0.77% (n = 300,000);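 active means more than half of replicate wells show activity change below -50%, luminescence cut by over half; inconclusive means some wells, but at most half, below -50%; inactive means no replicate well below -50%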;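 further: luciferase reports HSF-1 transcriptional activity via heat shock element; 0% = median of DMSO wells and -100% = zero luminescence signal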
AI-2 QS modul – Vibrio harveyi AI-2 quorum sensing modulators, primary screen, JMH597 strain, luminescence/OD600 ratio; AID 2094, 2009; Vibrio harveyi JMH597 AI-2 luminescence/OD600 ratio, 9 h; stronger effect = lower value; strain lacks LuxN and CqsS sensors; 0 = neutral-control median; actives 0.4% (n = 300,000); activity change, % at 7.5 µM; in the data active means activity change below about -75%, passing the limit was not always enough; inconclusive means no clear call, values can overlap the other calls;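 further: luminescence divided by OD600 gain over 9 h not by final OD600 alone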
PHOSPHO1 inh – PubChem AID 1565. Phosphoethanolamine/phosphocholine phosphatase (Homo sapiens), Q8TCT1. recombinant PHOSPHO1, absorbance phosphatase assay. inhibition, % at 13.3 µM. actives 1.1% (n = 290,000); in the data active means inhibition above about 60%
Target sequence (Q8TCT1 whole entry, looked up): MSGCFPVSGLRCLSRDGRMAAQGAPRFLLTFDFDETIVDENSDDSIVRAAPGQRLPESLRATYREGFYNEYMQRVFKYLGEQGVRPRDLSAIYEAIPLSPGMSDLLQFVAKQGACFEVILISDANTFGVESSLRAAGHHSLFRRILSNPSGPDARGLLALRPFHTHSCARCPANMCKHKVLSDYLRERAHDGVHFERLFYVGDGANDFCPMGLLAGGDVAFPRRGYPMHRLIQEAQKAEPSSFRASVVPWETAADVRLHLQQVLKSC
core dimer inh – inhibitors of HCV core protein dimerization, primary screen, biochemical, TR-FRET, high-throughput. actives 0.33% (n = 300,000). inhibition, % at 5 µM. AID 1899, 2009. TR-FRET GST/Flag-core106 dimerization, 1536-well;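 active means inhibition above the mean of all tested compounds plus 3 SD, set per screening campaign, cut at about 45% in these data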
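Assay system: tagged HCV core106 pair (GST and Flag); medium: KF-containing HEPES buffer, pH 7.45, DTT, CHAPS, BSA; also added: Eu donor and XL665 acceptor anti-tag antibodies; dosing: 5 µM single dose; timing: compound-protein-antibody incubation 4 h at 22.5 °C; signal: TR-FRET 671 and 617 nm emission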
JMH597 growth rt – Vibrio harveyi growth inhibition, confirmation, counter-screen for AI-2 quorum sensing project, JMH597 strain, OD600 absorbance | 9 h; lacks LuxN and CqsS sensors | growth inhibition, % at 7.5 µM | actives 1% (n = 750) | shares compounds with AI-2 QS modul | AID 2726, 2010;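 active means every replicate shows growth inhibition above 50%; inconclusive means at least half, but not all, replicates pass that cutoff; inactive means fewer than half of replicates pass it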
BB721 lum counter – luminescence inhibition in constitutive-on V. harveyi, confirmation, counter-screen for LuxS inhibitor project, strain BB721, luminescence readout; shares compounds with AI-2 QS modul; Vibrio harveyi BB721 luminescence, 9 h; inhibition, % at 7.5 µM; actives 95% (n = 750); AID 2727, 2010;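 active means inhibition above about 80% in every replicate, not just on average, limit read from the data; inconclusive means at least half of replicates past the limit, but not all; inactive means fewer than half of replicates past the limit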
BB721 growth rt – growth inhibition of V. harveyi BB721, confirmation, cytotoxicity control for AI-2 quorum sensing inhibitors, strain BB721, absorbance OD600. shares compounds with AI-2 QS modul. Vibrio harveyi BB721 growth, 9 h. growth inhibition, % at 7.5 µM. actives 3% (n = 750);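 active means every replicate shows growth inhibition above 50%; inconclusive means at least half but not all replicates above 50% inhibition; inactive means under half of replicates above 50% inhibition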
JMH597 AI-2 mod – Vibrio harveyi AI-2 signaling luminescence modulation – JMH597 strain, confirmation. shares compounds with AI-2 QS modul. Vibrio harveyi JMH597 AI-2 quorum sensing luminescence, 9 h; luxN and CqsS knockout, AI-2 only. inhibition, % at 7.5 µM. actives 97% (n = 750). AID 2736, 2010;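 active means every replicate shows more than 75% inhibition of signal versus neutral control wells; inconclusive means half to three quarters of replicates exceed 75% inhibition; inactive means fewer than half of replicates exceed 75% inhibition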
The depositor's hits bear a star; ? = inconclusive; . = not tested or not shown.

SMILES	ALR inh	HSF-1 act	HSF1 inhib	AI-2 QS modul	PHOSPHO1 inh	core dimer inh	JMH597 growth rt	BB721 lum counter	BB721 growth rt	JMH597 AI-2 mod
CCOC(=O)c1nc2sc(C)c(C)c2c(=O)[nH]1	-8.4	-9.2	-12.0	40.6	44.0	1.1	.	.	.	.
CC(C)(C)c1ccc(CSc2nnc(-c3ccccn3)n2Cc2ccco2)cc1	2.1	38.5	13.1	2.0	49.4	14.9	.	.	.	.
O=C(O)c1cc2ccccc2c2cc(Br)ccc12	2.1	19.2	-5.3	10.2	56.3	20.5	.	.	.	.
CCCCOCCCNC(=O)c1cccs1	-2.1	.	.	11.4	20.1	-0.9	.	.	.	.
Nn1c(SCc2ccc(Br)cc2)nnc1-c1cccnc1	-13.5	6.4	4.3	-86.5*	14.6	-3.1	20.6	95.5*	10.9	96.4*
O=c1[nH]cnc(O)c1C(c1ccc2c(c1)OCO2)c1c(O)nc[nH]c1=O	-3.0	3.1	3.1	19.5	42.6	-0.4	.	.	.	.
Cc1ccccc1N1CCN(C2CCCN(C(=O)CCC(F)(F)F)C2)CC1 (configuration not stated)	10.2	-17.9	-7.6	-3.6	13.9	11.5	.	.	.	.
Clc1nc(-c2ccccc2)ncc1Oc1ccccc1	3.5	1.1	6.9	-84.5*	.	-4.2	18.0	97.0*	21.8	97.6*
Cc1ccc(S(=O)(=O)Nc2cc3c(C(=O)O)c(C)oc3c3ccccc23)c(C)c1	1.4	19.9	-3.4	.	31.0	15.2	.	.	.	.
Cc1csc(NC(=O)[C@@H]2CCCN2C(=O)c2cccs2)n1	-3.9	32.0	2.4	14.2	24.5	0.7	.	.	.	.
COC(=O)c1cccc(NC(=O)Cn2cnc3ccccc3c2=O)c1	5.4	-2.0	-5.7	-94.0*	-6.9	-1.9	12.1	98.9*	1.0	99.4*
COc1cccc(C(=O)CC(=O)C(=O)Nc2cc(OC)ccc2OC)c1	-54.1	-1.8	6.6	6.2	31.3	0.9	.	.	.	.
O=C(NCc1ccc2c(c1)OCO2)C(=O)Nc1cc2c3c(c1)CC(=O)N3CCC2	-6.9	6.3	0.2	15.5	.	11.1	.	.	.	.
Cc1ccc(OCc2nc(-c3cccnc3)no2)cc1C	0.3	.	.	-93.8*	1.4	2.1	2.5	98.2*	2.5	98.7*
COc1ccc(NC(=O)CN(c2ccc(OC)c(Cl)c2)S(=O)(=O)c2ccccc2)cc1	-3.2	14.8	1.1	?	28.7	21.6	16.6	-5.6	18.5	-3.2
Cc1ccc(CSc2nnc(-c3ccccn3)n2N)cc1	-1.5	16.5	5.1	?	7.6	-4.3	0.2	91.4*	-20.9	94.6*
Cc1cc(C)cc(NC(=O)Cn2nnc3ccccc3c2=O)c1	3.1	25.1	0.9	-82.9*	1.8	-0.1	-22.8	96.0*	-10.7	97.4*
CSc1nc2cc(C)nn2c(-c2ccccc2Cl)c1C#N	-4.4	10.3	-1.3	9.4	27.3	4.2	.	.	.	.
C=CCc1ccc(OCC(O)COCC)c(OC)c1 (configuration not stated)	-27.5	26.2	13.6	8.1	14.5	12.5	.	.	.	.
CC(C)c1ccc(NC(=O)COc2nncc3ccccc23)cc1	-2.2	15.6	8.4	-96.1*	6.0	-12.5	47.4	99.5*	?	99.6*
CC1CC(C)CN(Cc2nc(N)nc(Nc3ccc4ccccc4c3)n2)C1 (configuration not stated)	-31.8	0.8	-3.5	-1.2	40.8	-3.4	.	.	.	.
NS(=O)(=O)c1cccc(NC(=O)CSc2ncnc3ccccc23)c1	99.3*	-4.3	-4.7	-82.0*	17.1	5.1	5.1	85.4*	7.9	91.7*
COC(=O)c1sc(S(=O)(=O)Nc2ccc(C)c(C)c2)c(C(=O)OC)c1C	-4.7	6.3	-5.5	13.7	5.7	4.3	.	.	.	.
COc1cc(NC(=O)Cn2nnc(-c3ccccc3N)n2)cc(OC)c1	8.2	12.2	1.0	-89.4*	58.0	5.0	19.8	97.6*	18.5	98.2*
O=C(COC(=O)/C=C/c1ccco1)NCCc1ccccc1	15.6	2.4	-3.4	-4.7	-2.1	2.1	.	.	.	.
SMILES	ALR inh	HSF-1 act	HSF1 inhib	AI-2 QS modul	PHOSPHO1 inh	core dimer inh	JMH597 growth rt	BB721 lum counter	BB721 growth rt	JMH597 AI-2 mod
c1ccc(Cc2ccc(OCCn3cncn3)cc2)cc1	6.2	5.4	1.7	?	0.1	-4.7	6.8	88.6*	9.8	93.2*
O=C(O)c1ccc(NCCc2ccc(Cl)cc2)c([N+](=O)[O-])c1	0.3	11.4	12.8	41.2	0.6	3.0	.	.	.	.
CCN(CC)CCN1C(=O)C2C(C(=O)Nc3cccc(C)c3)C3C=CC2(O3)C1C(=O)NC1CCCC(C)C1C (configuration not stated)	-0.1	5.9	-1.6	6.5	36.0	-0.9	.	.	.	.
O=C(Nc1cccc(Cl)c1)OCCOc1ccccc1	-6.7	-22.3	-0.1	-86.7*	24.7	.	8.5	91.5*	-6.3	92.0*
NS(=O)(=O)c1cccc(NC(=O)Cn2cnc3ccccc3c2=O)c1	-2.6	-2.8	-2.9	-85.1*	8.3	-1.0	18.0	93.1*	-3.1	94.7*
Cc1cc(C)cc(OCc2nc(-c3cccnc3)no2)c1	11.2	13.1	-2.4	-95.2*	-10.2	-2.0	8.6	98.7*	-1.9	98.9*
S=c1[nH]nc(C2CCCCC2)n1/N=C/c1ccncc1	-0.6	-46.9	-41.9	8.5	-116.3	-8.5	.	.	.	.
Cc1ccc(CSc2nnc(-c3cccnc3)o2)cc1	-4.3	6.3	4.9	-96.2*	9.1	1.8	25.9	99.1*	9.0	99.4*
Cc1noc(C)c1CSCC(=O)N(C)CC(=O)Nc1ccc(Cl)c(C(F)(F)F)c1	-0.8	19.1	1.3	-86.5*	.	-2.1	12.5	94.9*	-4.3	96.4*
NC(=O)c1ccsc1NC(=O)COC(=O)Cc1c[nH]c2ccccc12	.	-6.0	-3.8	21.8	.	11.8	.	.	.	.
CCc1ccc(CCC(=O)Nc2ccc(Br)cc2)o1	4.8	2.2	-0.3	-91.4*	13.9	-7.6	-19.7	95.0*	-26.1	97.1*

Assay outcomes from PubChem.
